Test results as given in article PMC9044198 (RSC Advances, 2021).
“Also recorded” adds a separate entry of the source. Where two headings read alike, the source gives them in different places. Blank lines part the entries; values can stand above or below the molecule they belong to.

How the values were obtained:
[1] = target: T1, α-glucosidase (Saccharomyces cerevisiae, UniProt P53341); conditions: reported in the literature; cited from earlier work
[2] = target: α-glucosidase (Saccharomyces cerevisiae, EC 3.2.1.20) (Saccharomyces cerevisiae, UniProt P53341); test: Assay of α-glucosidase inhibitory activity; format: biochemical; conditions: for inhibitory effect on α-glucosidase (in words): 1-deoxynojirimycin as control
Sequence of α-glucosidase (Saccharomyces cerevisiae, EC 3.2.1.20) (P53341 whole entry): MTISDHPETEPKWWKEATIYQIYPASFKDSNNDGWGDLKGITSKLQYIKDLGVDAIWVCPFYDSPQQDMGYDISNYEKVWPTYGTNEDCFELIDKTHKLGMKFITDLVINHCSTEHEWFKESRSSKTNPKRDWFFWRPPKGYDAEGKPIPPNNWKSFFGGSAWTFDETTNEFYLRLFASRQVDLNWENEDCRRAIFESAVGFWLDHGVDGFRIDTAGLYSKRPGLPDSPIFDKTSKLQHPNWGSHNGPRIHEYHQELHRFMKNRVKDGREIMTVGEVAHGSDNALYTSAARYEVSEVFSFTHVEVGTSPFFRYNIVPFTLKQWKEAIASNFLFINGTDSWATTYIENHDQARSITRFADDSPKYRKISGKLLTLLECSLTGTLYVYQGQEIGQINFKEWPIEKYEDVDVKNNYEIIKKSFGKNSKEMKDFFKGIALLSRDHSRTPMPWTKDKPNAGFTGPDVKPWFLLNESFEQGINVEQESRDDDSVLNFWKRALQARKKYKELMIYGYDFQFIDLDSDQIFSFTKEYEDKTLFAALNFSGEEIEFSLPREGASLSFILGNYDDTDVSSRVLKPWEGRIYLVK

[3] = target: T1, α-glucosidase; test: Inhibitory kinetic analysis; format: biochemical
[4] = target: T1, α-glucosidase; test: Fluorescence quenching and UV-Vis absorption spectra of α-glucosidase; format: binding; conditions: Stern–Volmer analysis and UV-Vis absorption spectra at 298 K
Outline: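 Tryptophan fluorescence was excited at 280 nm and emission recorded at 300–500 nm. Test compound (0–8.0 × 10−5 mol L−1) was added to α-glucosidase (1 U mL−1) and incubated 30 s at 298 K before reading. Data were fitted to the Stern–Volmer equation F0/F = 1 + Kqτ0[Q], with τ0 = 6.2 ns. The same method was run at 273, 298 and 310 K for thermodynamic parameters. UV-Vis spectra (200–600 nm) were taken of enzyme (1.0 × 10−5 mol L−1) with compound at 0–9.0 × 10−5 mol L−1.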

T1 sequence (P53341 whole entry): as above

SMILES: OC[C@H]1NC[C@H](O)[C@@H](O)[C@@H]1O [1-Deoxynojirimycin]
reversibility of α-glucosidase inhibition [1]: reversibly inhibit

IC50 [2]: > 100 µM
SMILES: O=c1cc(-c2ccccc2)oc2cc(OCCCCCN3C[C@H](O)[C@@H](O)[C@H](O)[C@H]3CO)cc(O)c12 [compound 4, 5-Hydroxy-2-phenyl-7-((5-((2R,3R,4R,5S)-3,4,5-trihydroxy-2-(hydroxymeth-yl)-piperidin-1-yl)pentyl)oxy)-4H-chromen-4-one]

IC50 [2]: 5.56 ± 0.24 µM
SMILES: O=c1cc(-c2ccccc2)oc2cc(OCCCCCCCCN3C[C@H](O)[C@@H](O)[C@H](O)[C@H]3CO)cc(O)c12 [compound 5, 5-Hydroxy-2-phenyl-7-((8-((2R,3R,4R,5S)-3,4,5-trihydroxy-2-(hydroxymeth-yl)-piperidin-1-yl)octyl)oxy)-4H-chromen-4-one]
inhibitory effect on α-glucosidase (in words) [2]: superior inhibition effects compared to 1-deoxynojirimycin

IC50 [2]: 0.51 ± 0.02 µM | α-glucosidase inhibitory activity, fold higher than 1-deoxynojirimycin ([2]; ratio of IC50 values): up to 16 fold | Ki [3]: 210 nM | reversibility of α-glucosidase inhibition ([3]; 0.0, 0.5, 1.0 μM of compound, varying enzyme concentration): reversible | fluorescence quenching mechanism [4]: static fluorescence quenching
SMILES: O=c1cc(-c2ccccc2)oc2cc(OCCCCCCCCCCCN3C[C@H](O)[C@@H](O)[C@H](O)[C@H]3CO)cc(O)c12 [compound 6, 5-Hydroxy-2-phenyl-7-((11-((2R,3R,4R,5S)-3,4,5-trihydroxy-2-(hydroxymethyl)-piperidin-1-yl)undecyl)oxy)-4H-chromen-4-one]
inhibitory effect on α-glucosidase (in words) [2]: superior inhibition effects compared to 1-deoxynojirimycin | inhibition type ([3]; Lineweaver–Burk plot): mixed competitive; also recorded: mixed-type inhibitor; also recorded: mixed competition type
